Bioassay records from PubChem BioAssay.
NPY-Y1 PAM-ag: potentiators or agonists of human neuropeptide Y receptor Y1; AID 1304; activation, % at 3.6 µM; P25929; 220,000 compounds, 0.37% hits; NPY-Y1 expressing cells, potentiator/agonist activation; in the data active = activation above about 33%, passing the limit was not always enough;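 also: cells stimulated with NPY at EC10 then isoproterenol at EC100; 0% = low agonist plus stimulus and 100% = saturating agonist plus stimulus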
Target sequence (P25929 whole entry, looked up): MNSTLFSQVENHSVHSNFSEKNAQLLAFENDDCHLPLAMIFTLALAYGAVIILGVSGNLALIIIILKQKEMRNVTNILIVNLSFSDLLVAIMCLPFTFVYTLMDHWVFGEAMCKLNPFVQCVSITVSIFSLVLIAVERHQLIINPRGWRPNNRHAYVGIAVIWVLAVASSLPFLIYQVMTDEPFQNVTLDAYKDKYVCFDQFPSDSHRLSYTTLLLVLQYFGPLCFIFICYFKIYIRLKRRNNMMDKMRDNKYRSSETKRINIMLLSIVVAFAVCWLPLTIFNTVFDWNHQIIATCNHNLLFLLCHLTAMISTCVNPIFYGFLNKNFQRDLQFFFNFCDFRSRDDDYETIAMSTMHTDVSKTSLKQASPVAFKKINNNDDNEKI
NPY-Y2 PAM-ag: potentiates or activates human NPY-Y2 receptor | cells expressing NPY-Y2, potentiator/agonist read-out | activation, % at 3.6 µM | 220,000 compounds, 0.45% hits; in the data active = activation above about 27%;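 also: cells stimulated with NPY near EC25 plus isoproterenol at EC100; 0% = vehicle plus submaximal agonist and 100% = vehicle plus saturating agonist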
NPY Y1 blocker: NPY-Y1 (human) receptor antagonism; P25929; HEK293-CNG Y1 cells, membrane potential fluorescence; NPY at EC95, then isoproterenol; inhibition, % at 3.6 µM; 200,000 compounds, 1% hits; AID 1040;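 active = inhibition above the campaign mean inhibition of all tested compounds plus 3 SD, cut at about 20% in these data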;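 also: 0% = DMSO wells given NPY plus isoproterenol and 100% = isoproterenol alone without NPY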
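Material: HEK293 cells co-expressing NPY Y1 receptor and cyclic-nucleotide gated channel. Timing: compound incubation 1 h at room temperature, readout 45 min post-stimulation. Signal: fluorescence, membrane potential probe.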
INS promoter inh: TRM-6 insulin promoter activity inhibition; inhibition, % at 2 µM; 130,000 compounds, 0.9% hits; AID 1273; TRM-6 cells, insulin promoter-eGFP reporter, imaging; reporter expression induced with tamoxifen;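 active = inhibition above the mean plus 3 SD, with well images judged a real hit on visual review, cut at about 60% in these data, passing the limit was not always enough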
Insulin prom up: MIN6 insulin promoter up-regulation; MIN6 insulin promoter-GFP reporter, high-content imaging; active compounds read high; z-score at 5 µM; 190,000 compounds, 0.3% hits; AID 1625;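 active = z-score above 3 at 5 µM with at least 500 cells counted in the well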
NPY Y2 blocker: NPY-Y2 (human) receptor antagonism | P49146 | NPY-Y2 expressing cells, antagonist mode | inhibition, % at 2.7 µM | 140,000 compounds, 0.99% hits | AID 793;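 also: 0% = vehicle with agonist challenge and 100% = reference antagonist with challenge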
NPY1 antag conf: human NPY-Y1 antagonism, confirmation | inhibition, % at 3.6 µM | HEK293-CNG NPY-Y1, membrane potential fluorescence, cAMP; NPY challenge against isoproterenol-raised cAMP | 1,200 compounds, 21% hits | AID 1254 | shares compounds with NPY Y1 blocker; in the data active = inhibition above about 20%;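 also: 0% = vehicle with agonist plus stimulus and 100% = stimulus alone without agonist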
NPY2 antag ctr: antagonizes human NPY-Y2, counter-screen to NPY-Y1 antagonists | shares compounds with NPY Y1 blocker | HEK293 NPY-Y2 CNG membrane potential fluorescence, antagonism; cells given NPY, then isoproterenol | inhibition, % at 3.6 µM | 1,200 compounds, 28% hits;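 also: 0% = DMSO with agonist challenge and 100% = reference antagonist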
* marks the source's active call; other numbers are inactive results; nt = no result given. In the library only some 2.5% were active in any assay of this set; here they are far more common. Rule as the data show it, unless noted: active = inhibition above about 17%; inactive = the rest.

SMILES	NPY-Y1 PAM-ag	NPY-Y2 PAM-ag	NPY Y1 blocker	INS promoter inh	Insulin prom up	NPY Y2 blocker	NPY1 antag conf	NPY2 antag ctr
Cc1oc(-c2ccc(Cl)cc2)nc1CN1CCC(C(=O)NCCCN2CCOCC2)CC1	-38	3	23*	nt	-1.1	7	4	8
Cc1ccc(SCCC(=O)OCn2nnc3ccccc3c2=O)cc1	-2	-14	23*	27	nt	nt	14	15
Cc1ccc(C)c2nc(SCC(=O)N3CCCc4ccccc43)c(C#N)cc12	-18	-10	-4	8	0.12	1	nt	nt
Cc1cc(C)[n+](-c2ccc(F)cc2)c2[nH]c(=O)[nH]c(=O)c12	-9	1	3	-16	0.73	2	nt	nt
O=C(O)CCC(=O)NNc1nc2ccccc2nc1-c1ccccc1	-5	13	1	nt	0.28	nt	nt	nt
O=C(Nc1ccc(CN2CCOCC2)cc1)c1ccc(-c2ccc(Br)cc2)o1	-60	-39	31*	-118	-2.7	13	12	21*
COc1ccccc1CCNC(=O)c1nc(-c2cccs2)no1	-11	-18	24*	-35	1	nt	8	5
Cc1cc(NC(=O)c2cc3n(n2)C(C(F)(F)F)CC(c2ccc(Cl)c(Cl)c2)N3)no1 (configuration not stated)	20	11	21*	32	0.3	3	0	4
COc1ccc(CC(=O)Nc2c3c(nn2-c2cccc(Cl)c2)CS(=O)(=O)C3)cc1	6	6	14	-53	0.53	8	nt	nt
CN(Cc1ccc(-n2cccn2)cc1)Cc1nc(-c2cnccn2)no1	16	-4	5	nt	0.92	nt	nt	nt
CC1CC1C(=O)Nc1nc(-c2ccc(Cl)s2)cs1 (configuration not stated)	8	-2	25*	17	-0.23	nt	8	7
CCc1ccc(S(=O)(=O)c2n[nH]n3c2nc(=O)c2ccccc23)cc1	-11	-12	24*	-8	0.27	12	8	7
COC(=O)CCNCCSc1nnc(-c2ccco2)n1Cc1ccccc1	-3	-10	nt	nt	-0.09	nt	nt	nt
COc1cc(CNc2ccccc2Oc2cc(=O)n(C)c(=O)n2C)cc(OC)c1OC	-12	-36	36*	-24	-0.37	13	17	8
CN(CCOC(=O)c1cccc(F)c1)Cc1ccccc1	-2	-2	26*	0	-0.04	3	1	3
COC(=O)c1cc2c(ccn2-c2ccc(F)cc2)n1CC(C)C	-28	-11	48*	14	-0.22	10	26*	22*
CN(C)S(=O)(=O)N(CC(=O)Nc1ccc(F)c(F)c1)c1ccccc1	13	-1	-2	-35	nt	6	nt	nt
COc1ccc(C2C(C#N)=C(/N=C/N3CCN(C)CC3)OC3=C2C(=O)CC(C)(C)C3)cc1OC (configuration not stated)	-18	9	-4	19	-0.07	-1	nt	nt
CC1(C(=O)NCc2ccc(Cl)c(Cl)c2)Oc2ccccc2NC1=O (configuration not stated)	-8	-10	3	-22	-0.99	nt	nt	nt
COc1cc(C(=O)OC2CSCC2NC(=O)c2ccccc2)cc(OC)c1OC (configuration not stated)	10	-12	16	nt	-0.38	nt	nt	nt
Cc1ccc(NC(=S)NCCN(C2CCCCC2)C2CCCC2)cc1C	-12	-2	28*	nt	0.36	nt	8	13
COc1cccc(NC(=O)c2cc(-c3ccncc3)nc3c(C)cc(C)cc23)c1	-62	-67	22*	nt	-0.75	nt	28*	29*
Cc1ccc(NC(=O)C(=O)NCc2ccc(/C=N/NC(=O)c3c(C)nc4ccccn34)o2)cc1	2	-3	-2	nt	-0.2	0	nt	nt
S=c1nc[nH]c2c1[nH]c1ccccc12	-19	-21	39*	-58	0.27	2	4	2
COc1ccc(OCC(=O)O/N=C(\N)Cc2ccc(Cl)cc2)cc1	-47	-13	23*	26	-0.45	10	7	7
